The term inhibition denotes the drop in the measured response relative to a control, in per cent.

In assay [1] the target is T1, Adenosine receptor A1 (Homo sapiens) (UniProt P30542).
T1 sequence (whole entry): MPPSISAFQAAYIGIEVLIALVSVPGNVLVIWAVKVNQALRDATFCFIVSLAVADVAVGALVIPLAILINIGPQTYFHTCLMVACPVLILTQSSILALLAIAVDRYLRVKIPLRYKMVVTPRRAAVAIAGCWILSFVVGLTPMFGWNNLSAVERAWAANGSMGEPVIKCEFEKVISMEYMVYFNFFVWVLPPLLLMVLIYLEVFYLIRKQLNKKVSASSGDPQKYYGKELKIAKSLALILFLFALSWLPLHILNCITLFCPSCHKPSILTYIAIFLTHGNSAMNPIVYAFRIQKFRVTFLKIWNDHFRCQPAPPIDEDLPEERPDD
The assay can be described thus: Displacement of [3H]DPCPX from human adenosine A1 receptor expressed in CHO cells at 10 uM after 120 mins by scintillation counting. For orientation: In a radioligand displacement assay an active substance lowers the binding of a labelled ligand.

Assay [2] deals with T1, Adenosine receptor A1 (Homo sapiens). Briefly: Allosteric enhancement of human adenosine A1 receptor expressed in CHO cells assessed as inhibition of CCPA-induced cAMP production at 100 nM after 10 mins. It counts as functional, cell-based. An outline of the steps: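 Intact hA1CHO cells (10⁶/mL) in phosphate buffer with adenosine deaminase 1.0 IU/mL and Ro 20-1724 0.5 mM, preincubated 10 min at 37 °C. Compound 100 nM plus CCPA 1 pM added for 10 min, then forskolin 1 μM for 5 min. Stopped with cold 6% TCA, ether-extracted. cAMP measured by [3H]-cAMP competition with adrenal binding protein (4 °C, 150 min). pmol/10⁶ cells, mean ± SEM of three.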

Assay [3] has the same target. The assay can be described thus: Allosteric enhancement of human adenosine A1 receptor expressed in CHO cells assessed as increase of CCPA Ki at 10 uM after 90 mins by [3H]DPCPX radioligand binding assay. In kind it is cell-based. An outline of the steps: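 hA1CHO membranes (50 mM Tris-HCl, pH 7.4, adenosine deaminase-treated). [3H]DPCPX 1 nM competed by CCPA (0.01 nM–1 μM) with or without test compound at 10 μM. Triplicate, 90 min at 25 °C. Nonspecific binding taken with 1 μM DPCPX. Filtration, then scintillation counting. Ki by Cheng–Prusoff. Shift = Ki(CCPA)/Ki(CCPA+enhancer). Mean ± SEM, n=3.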

Assay [4] shares this target. The assay can be described thus: Allosteric enhancement of human adenosine A1 receptor expressed in CHO cells assessed as inhibition of forskolin-induced cAMP production at 10 uM after 10 mins. In kind it is functional, cell-based. An outline of the steps: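 Whole hA1CHO cells (10⁶/mL) preincubated 10 min at 37 °C in phosphate buffer with adenosine deaminase (1.0 IU/mL) and Ro 20-1724 (0.5 mM). Compound alone at 10 μM for a further 10 min; forskolin 1 μM for 5 min. TCA stop, ether extraction, cAMP by [3H]-cAMP protein-binding competition assay. Expressed as pmol/10⁶ cells; mean ± SEM, three experiments.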
Background: cAMP levels reflect the balance of adenylyl cyclase and phosphodiesterase activity.

For assay [5] the target is unchanged. The assay can be described thus: Allosteric enhancement of human adenosine A1 receptor expressed in CHO cells assessed as increase of [3H]CCPA Bmax at 10 uM after 90 mins. It counts as cell-based. An outline of the steps:
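Saturation of [3H]CCPA (0.05–20 nM) on hA1CHO membranes in 50 mM Tris-HCl, pH 7.4, with or without compound at final 10 μM. Triplicate, 25 °C, 90 min. Nonspecific binding defined with 1 μM R-PIA. Filter-bound radioactivity counted. KD and Bmax fitted by weighted nonlinear least squares; Bmax shift versus control. Mean ± SEM, n=3.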

In assay [6] the target is Adenosine receptor A2a (Homo sapiens) (UniProt P29274). The assay can be described thus: Displacement of [3H]ZM 241385 from human adenosine A2A receptor expressed in CHO cells at 10 uM after 60 mins by scintillation counting. It counts as cell-based. The method in brief:
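hA2ACHO membranes in 50 mM Tris HCl, 10 mM MgCl2, pH 7.4, 4 °C for 60 min. [3H]ZM 241385 given as 1 nM in methods and 2 nM in table footnote. Compound at 10 μM from 100-fold DMSO stock, 1% DMSO final. Nonspecific binding with 1 μM ZM 241385. Filtration and scintillation counting. Percent inhibition of control specific binding, ±SEM, n=3.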

Assay [7] has as its target T2, Adenosine receptor A3 (Homo sapiens) (UniProt P0DMS8).
T2 sequence (whole entry): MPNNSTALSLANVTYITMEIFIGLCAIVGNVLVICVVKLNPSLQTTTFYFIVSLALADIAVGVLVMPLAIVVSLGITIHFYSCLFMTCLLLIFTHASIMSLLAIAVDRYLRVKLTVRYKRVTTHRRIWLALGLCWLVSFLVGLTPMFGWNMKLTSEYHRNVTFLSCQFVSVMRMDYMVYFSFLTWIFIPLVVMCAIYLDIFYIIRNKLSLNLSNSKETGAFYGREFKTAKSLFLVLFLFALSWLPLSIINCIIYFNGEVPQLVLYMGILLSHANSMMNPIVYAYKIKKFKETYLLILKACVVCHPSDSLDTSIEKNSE
Briefly: Displacement of [3H]MRE-3008-F20 from human adenosine A3 receptor expressed in CHO cells at 10 uM after 120 mins by scintillation counting.

Sequence of Adenosine receptor A2a (Homo sapiens) (P29274 whole entry): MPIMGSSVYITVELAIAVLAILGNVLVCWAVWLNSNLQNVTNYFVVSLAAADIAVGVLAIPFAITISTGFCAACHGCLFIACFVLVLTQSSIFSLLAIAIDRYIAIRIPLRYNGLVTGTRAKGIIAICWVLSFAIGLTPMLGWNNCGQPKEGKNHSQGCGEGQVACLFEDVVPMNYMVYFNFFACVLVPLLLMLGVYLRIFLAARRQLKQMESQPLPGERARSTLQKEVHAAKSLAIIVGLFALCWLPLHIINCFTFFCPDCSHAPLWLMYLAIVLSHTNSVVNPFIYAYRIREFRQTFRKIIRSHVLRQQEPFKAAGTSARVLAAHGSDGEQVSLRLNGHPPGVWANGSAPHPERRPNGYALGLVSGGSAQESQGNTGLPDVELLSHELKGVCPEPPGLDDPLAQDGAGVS

Consider `Nc1scc(CN2CCN3c4ccc(Cl)cc4CC3C2)c1C(=O)c1ccc(Cl)cc1` (configuration not stated), for which the inhibition in assay [1] was determined as 1%; in assay [2], 11%; in assay [4], 7%; in assay [6], 4%; in assay [7], 1%. The values for the fold change (FC) in assay [3] and in assay [5] were 1.1 and 1.2, respectively.
As to `CC(C)N(Cc1csc(N)c1C(=O)c1ccc(Cl)cc1)C(C)C`, the inhibition in assay [1] came out at 1%; in assay [2], 14%; in assay [4], 4%; in assay [6], 0%; in assay [7] it was 3%. For the same compound, the fold change (FC) in assay [3] and in assay [5] was 1 each time.
For the compound `CCN(Cc1csc(N)c1C(=O)c1ccc(Cl)cc1)c1ccccc1`, the inhibition in assay [1] was 0%; in assay [2], 18%; in assay [4], 19%; in assay [6], 0%; in assay [7] it was 11%. Moreover, the fold change (FC) was found to be 1.9 in assay [3] and 2.3 in assay [5].
`CN(Cc1ccccc1)Cc1csc(N)c1C(=O)c1ccc(Cl)cc1`: the inhibition in assay [1] is 1%; in assay [2], 40%; in assay [4], 42%; in assay [6], 1%; in assay [7] it was 7%. Also, the figures for the fold change (FC) in assay [3] and in assay [5] were 4 and 4.4, respectively.
As for `CN(Cc1c(-c2ccccc2)sc(N)c1C(=O)c1ccc(Cl)cc1)C(C)(C)C`, the inhibition in assay [1] stood at 5%; in assay [2] it was 13%; in assay [4] it was 10%; in assay [6], 1%; in assay [7], 10%. Further, the fold change (FC) in assay [3] and in assay [5] was 1.3 in each case.
Regarding `Cc1ccc2c(c1)CC1CN(Cc3csc(N)c3C(=O)c3ccc(Cl)cc3)CCN21` (configuration not stated), the inhibition was found to be 6% in assay [1]; 13% in assay [2]; 3% in assay [4]; 0% in assay [6]; 7% in assay [7]. Further, the fold change (FC) in assay [3] and in assay [5] was 1 throughout.

Source of the values: ChEMBL document CHEMBL2417436, “Synthesis and biological effects of novel 2-amino-3-(4-chlorobenzoyl)-4-substituted thiophenes as allosteric enhancers of the A1 adenosine receptor” (Eur J Med Chem, 2013).
